The values below come from ChEMBL document CHEMBL4513216, “Probing the Open Global Health Chemical Diversity Library for Multistage-Active Starting Points for Next-Generation Antimalarials” (ACS Infect Dis, 2020).

This data set in a line: Toxicity liver stage against HepG2, at 10uM. The data set is classed as cell-based. Conditions: human, HepG2-A16-CD81EGFP cells; read-out: INHIBITION
Further details: test concentration 10 uM, cell line HepG2-A16-CD81EGFP. The procedure, abridged:
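Uninfected HepG2-A16-CD81EGFP cells, 3 × 10^3 per well, 1536-well, plated on prespotted compound at 10 μM final, parasite-free screening media added to match infected plates; puromycin 10 μM positive, DMSO 0.5% negative; run in parallel with 48 h PbLuc assay at 37 °C, 5% CO2; viability by CellTiter-Glo luminescence, normalized to controls.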
Regarding `CN1C(=N)NC(=O)/C1=C\c1ccc(-c2ccc(F)cc2)o1`, the cytotoxicity at 10 µM worked out at 13.5%. As for `CCOc1ccccc1CNS(=O)(=O)c1ccc2c(c1)CCCC(=O)N2`, the cytotoxicity at 10 µM turned out to be 7.89%. As for `CCCC(O)CN1CC(C)(C)CN(C(=O)c2ccccc2)CC1=O` (centres undefined), the cytotoxicity at 10 µM is -0.295%.

On to `CNC(=O)CC1c2cccnc2C(=O)N1Cc1ccccc1` (centres undefined), for which the cytotoxicity at 10 µM is -2.51%. As for `COc1ccc(CN2CC(O)CN(C(=O)CC(C)C)CC2=O)cc1` (centres undefined), the cytotoxicity at 10 µM is -0.634%. `CCOc1ccc2[nH]c3c(N(C)CC4OCCO4)ncnc3c2c1`: the cytotoxicity at 10 µM amounted to 15.2%.

`O=C(Cc1cnc(-c2c(Cl)cccc2Cl)s1)N1CCOCC1`: the cytotoxicity at 10 µM was found to be 3.29%. Under `COCCn1cnc2ccc(NC(=O)c3ccccn3)cc2c1=O` stands -6.81%; under `COCCNC(=O)NC1(c2nc(C)no2)CCCCC1`, 1.56%; under `Cc1nc(N2CCOCC2)nc(C)c1NC(=O)COc1ccccc1`, 4.17%. For `COCCN1CCn2c(nc3cc(C(=O)NC(C)C)ccc32)C1` the value was 2.38%.

In the case of `CC(C)n1c(=O)c2sccc2n(CC(=O)Nc2cccc(Cl)c2)c1=O`, the cytotoxicity at 10 µM turned out to be 8.93%. Under `O=C(CCn1nc(C(F)(F)F)c(Cl)c1C1CC1)NN1CCOCC1` stands 7.69%.

Take `Cc1ncc(C(=O)N2CCC(C(=O)NC3CCCC3)C2)c(C)n1` (centres undefined): the cytotoxicity at 10 µM is 6.3%. With `CN(C)CCNC(=O)CC1CCN(c2cccnn2)CC1`, the cytotoxicity at 10 µM amounted to 6.04%. Under `Cc1cc(C)n(C2CCN(S(=O)(=O)N3CCC(C)CC3)CC2)n1` stands 6.36%. On to `CCCn1nccc1-c1nccnc1CC1CCN(C(C)=O)CC1`, for which the cytotoxicity at 10 µM was -6.15%. For `CCC(=O)N1CCC(c2nc(C)ncc2-c2ccncc2)CC1` the value was 6.04%; for `c1cc(CCNc2ccc(CC3CCNC3)cn2)ccn1` (centres undefined), 3.09%.

For the molecule `CCCc1cc(C(=O)N[C@@H]2CC[C@@H](N3CCOCC3)[C@@H]2O)no1`, the cytotoxicity at 10 µM is -3.59%.

Turning to `c1cncc(CN2CC(Cc3nccc4cc[nH]c34)C2)c1`, the cytotoxicity at 10 µM is -2.26%.

Regarding `O=C(C1CCOCC1)N1CCOCC(Cc2ncccn2)C1` (centres undefined), the cytotoxicity at 10 µM worked out at 1.38%. Under `Clc1cccc(Cl)c1CN(CCCN1CCOCC1)Cc1cccnc1` stands -0.52%; under `O=S1(=O)NCC2(CCCN(Cc3ccccn3)C2)Oc2ncccc21` (centres undefined), 2.22%; under `Cc1ccc2c(c1)N(C(=O)c1cc[nH]c(=O)c1)CC(C)O2` (centres undefined), 2.71%.

Regarding `N#Cc1c(CN2CCCCC2Cn2cncn2)cn2ccccc12` (centres undefined), the cytotoxicity at 10 µM came out at 3.06%. For `Cc1cc(CSCc2csc(CS(C)(=O)=O)n2)no1` the value was -2.49%.

`Cc1noc(NCc2cn(C)nc2-c2ccncc2)n1`: the cytotoxicity at 10 µM is -3.48%.

Regarding `Cc1nn2cccnc2c1C(=O)NCc1ccnc(OCC2CC2)c1`, the cytotoxicity at 10 µM was -41.6%. As to `Cc1cc(NC(=O)C2CCN(c3nnc(C)c(C)c3C#N)CC2)no1`, the cytotoxicity at 10 µM was -4.11%. Under `Cc1nc(CN2CCN(S(=O)(=O)N3CCCCC3)CC2)oc1C` stands 3.64%; under `Cc1csc(CN(CC2CCCO2)C(=O)c2ccc(C)nc2C)n1` (centres undefined), -1.19%; under `CC(C)CCS(=O)(=O)CC(=O)N1CCCC1c1cnn(C)c1` (centres undefined), 0.528%. Under `Cc1cn2c(CN(C)C(=O)c3cccnc3O)c(C)nc2s1` stands -8.59%; under `CC(=O)NCCC(=O)NCc1cc(Br)ccc1OC(F)F`, -6.47%; under `CSCC(=O)NCc1cc(Br)ccc1OC(F)F`, -8.22%. As for `N#Cc1ccccc1OCCN1CCCC(c2noc(C3CC3)n2)C1` (centres undefined), the cytotoxicity at 10 µM is 5.87%.

For the molecule `CCCc1nc(C)c(C(=O)NC2CCN(C3CC3)C2)s1` (centres undefined), the cytotoxicity at 10 µM was -7.82%. With `CCn1cc(S(=O)(=O)NC(CO)Cc2c[nH]c3ccccc23)cn1` (centres undefined), the cytotoxicity at 10 µM turned out to be 10.8%. Under `CCc1cc(NC(=O)C2CCCN(C(=O)NCC(C)C)C2)[nH]n1` (centres undefined) stands -4.56%; under `CS(=O)(=O)c1nccn1Cc1ccc(C(N)=O)cc1`, 6.77%; under `Cc1nc(CSc2nc(=O)ccn2C(C)C)cs1`, 16.4%. On to `COCCC(=O)Nc1nc2c(OC)cc(F)cc2s1`, for which the cytotoxicity at 10 µM was -0.327%. Under `c1cc(CN2CCOC3(CCCC3)C2)no1` stands -8.29%; under `CC(C)NC(=O)C1CN(C(=O)c2ccco2)CC12CCOCC2` (centres undefined), -0.516%. For `CS(=O)(=O)N1CCC2(CC1)CC(CC(=O)N1CCCC1)c1ccccc12` (centres undefined) the value was -0.748%; for `CCC(O)Cn1nc(CCSC)nc1-c1ccc2c(c1)OCCO2` (centres undefined), -0.268%. Under `Cc1c(CN2CCCC(C(=O)CCc3ccccc3)C2)cc(C#N)n1C` (centres undefined) stands -5.76%; under `CC(C)Nc1cc(N2CCC(n3cc(CCO)nn3)CC2)ncn1`, 16.3%. Regarding `CCc1cnc(N2Cc3cnc(C(C)(C)C)nc3C2)nc1`, the cytotoxicity at 10 µM was found to be 3.51%. Under `c1cc(C2CCN(Cc3ccc4c(c3)OCO4)CC2)ccn1` stands -2.98%; under `CCc1cc(N(C)CCCO)n2nccc2n1`, 1.77%. For `Cn1ncc2c(N3CCCC(C)(O)C3)nc(C(C)(C)C)nc21` (centres undefined) the value was -43.6%; for `Cc1ccccc1-n1cc(C2=CCN(CCN3CCOCC3)CC2)cn1`, -5.06%; for `COC(=O)CCC(=O)N(C/C=C/c1ccccc1)CCO`, 3.28%. Regarding `c1cnc2nc(C3CCNCC3)[nH]c2c1`, the cytotoxicity at 10 µM is 9.57%. For `NC(=O)CN1CC2(CCC1=O)CCN(Cc1ccccc1F)CC2` the value was 1.81%. For the molecule `COCc1nnc(C(=O)N(C)Cc2ccc(OC)cc2)o1`, the cytotoxicity at 10 µM was -0.164%. As for `O=S1(=O)COCCN1Cc1ccc(F)c(C(F)(F)F)c1`, the cytotoxicity at 10 µM is 7.52%.

In the case of `CN(Cc1ccon1)CC1CCOc2ccccc2C1` (centres undefined), the cytotoxicity at 10 µM was -6.95%. As to `CCc1ccc(CN2CCNC(C(=O)N3CCN(C)CC3)C2)o1` (centres undefined), the cytotoxicity at 10 µM was -0.891%.

For the molecule `CCOc1cc(C)nc(N2CCN(C(=O)c3cc(C)on3)CC2)n1`, the cytotoxicity at 10 µM is -1.61%. For `Cc1ccc(C(=O)NS(=O)(=O)c2c(Cl)cccc2Cl)c(=O)[nH]1` the value was -0.855%; for `COc1c(C2CCCN2CC(=O)Nc2cccnc2)c(C)nn1C` (centres undefined), -2.39%; for `CCc1nnc2n1CCN(Cc1csc(Cc3ccccc3)n1)C2`, -25%. Under `Cc1cc(NC(=O)CN2CCN(c3nccs3)C(C)C2)no1` (centres undefined) stands -9.66%; under `Cc1cc(CN2CCC(N(C)Cc3nnc(C4CC4)n3C)C2)on1` (centres undefined), -11.6%; under `CNc1nc(CNC(=O)Nc2ccccc2C(F)(F)F)cs1`, -0.896%. Under `Cc1cccc(CN(C(=O)NCc2ccccn2)C2CC2)c1` stands -6.73%; under `COc1c(C2CCCN2C(=O)c2c(C)noc2C)c(C)nn1C` (centres undefined), 0.471%; under `c1ccc(Cc2nnc(CN3CCOC(Cn4cccn4)C3)o2)cc1` (centres undefined), -8.48%. As to `COc1cc(Cl)ccc1C(=O)N1CCCC(n2nc(C)nc2C)C1` (centres undefined), the cytotoxicity at 10 µM is -5.8%. For `CC(c1c(F)cccc1F)N1CCN(Cc2nccn2C)CC1` (centres undefined), the cytotoxicity at 10 µM was -13.6%.

On to `CCc1nnc2n1CCN(C(=O)c1ccnc(N(C)C)c1)C2`, for which the cytotoxicity at 10 µM is -21%. Under `Cc1nc(C2CCCN(C(=O)c3c(C)nn4cccnc34)C2)no1` (centres undefined) stands -7.62%. Under `Cc1nc(CC(=O)N2CCCC2Cn2cccn2)cs1` (centres undefined) stands -11.2%; under `CCc1nc(C2CCCN2CC(=O)Nc2cc(C)nn2C)no1` (centres undefined), -7.82%. Under `CNc1snc(C)c1C(=O)N1CCCC(n2nc(C)nc2C)C1` (centres undefined) stands -7%; under `Cc1cnn(CC2CN(c3ncnc4[nH]ccc34)CCO2)c1` (centres undefined), -1.91%. In the case of `COc1ccccc1OCCNCCn1cccn1`, the cytotoxicity at 10 µM is -4.53%. Regarding `Cc1cnn(CC(C)NCc2csc(-c3cccs3)n2)c1` (centres undefined), the cytotoxicity at 10 µM is -5.8%.

As for `Cn1cc(C2CCCN2CCC(=O)N2CCc3sccc3C2)cn1` (centres undefined), the cytotoxicity at 10 µM is -8.25%. `COCCOc1ccccc1C(=O)N1CCCC(c2cc(C)[nH]n2)C1` (centres undefined): the cytotoxicity at 10 µM was -22.6%. Turning to `Cc1cnn(C2CCCN(C(=O)c3sccc3C#N)C2)c1` (centres undefined), the cytotoxicity at 10 µM was 0.736%. For `Cn1cc(NC(=O)N2CCC(CN3CCCC3)CC2)ccc1=O` the value was -11.5%; for `c1ncn(CC2CCCCN2Cc2noc(C3CC3)n2)n1` (centres undefined), -0.935%. Take `O=C(Nc1ccccn1)C1=NN(c2ccccc2)C(=O)CN1`: the cytotoxicity at 10 µM is -1.53%. Turning to `CCc1c(C(=O)NC2CCS(=O)(=O)C2)cnn1-c1ccc(F)cc1` (centres undefined), the cytotoxicity at 10 µM is -6.31%. Under `N#Cc1ccc(OCCN2CCc3c(ncn3C3CC3)C2)cc1` stands -0.318%; under `CCc1nc(C2CCCN2C(=O)c2nc(C)n3ccccc23)no1` (centres undefined), 1.85%.

As for `Cc1cc(C(=O)N2CCc3nnc(N(C)C)cc3C2)c(C)n1C1CC1`, the cytotoxicity at 10 µM was determined as 1.56%. Under `Fc1ccc(OCCCN2CCOC(Cn3cncn3)C2)cc1` (centres undefined) stands -1.03%; under `CC(C)C(=O)NCc1cccc(N2CCCCC2=O)c1`, -1.73%. For `NC(=O)N1CC2(CCNCC2)c2cc(Cl)ccc21` the value was 1.79%; for `CC(C)c1nn(C)c(N(C)C)c1CNCc1cccc2cccnc12`, -11.2%. Under `Cc1ccc(C(=O)N2C[C@@H]3CCN(c4cccnc4)C[C@@H]3C2)cn1` stands -75.9%. With `Cn1ccnc1NC[C@@H]1CCC[C@@H]2CN(Cc3cccnc3)C[C@@H]21`, the cytotoxicity at 10 µM was determined as 5.55%. Under `c1cnc(NCc2cncc3c2CCN(Cc2ccoc2)C3)nc1` stands -70.9%; under `O=C(c1cccnc1)N1C[C@H]2CC[C@@H](C1)N(Cc1cc(F)ccc1F)C2`, -10.2%.
